Most compounds without a hit are left out; they make up all but 4% or so of the library.
TAAR1 agonist: human TAAR1 agonism. CHO RD-HGA16 TAAR1, Fluo-8 calcium fluorescence; vehicle wells 0%, saturating PEA agonist 100%. 360,000 tested, 0.99% active. activation, % at 3 µM;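 active = activation above the mean activation of all test compounds in the run plus 3 SD, cut at about 38% in these data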
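Test system: RD-HGA16 (CHO) cells co-expressing Gα16 and hTAAR1; dosing: one-point dosing at 3 µM (nominal); timing: 17-24 h seeding, 75 min 37 °C dye, 30 min RT; signal: kinetic Fluo-8 calcium fluorescence; read-out basis: % activation relative to PEA EC100 response; controls: DMSO and PEA EC100; replicates: n 1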
MPTP block: inhibitors of mitochondrial permeability transition pore | isolated mouse mitochondria, Ca2+ swelling absorbance, 30 min | inhibition, % at 10 µM | 360,000 tested, 1.4% active;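 active = inhibition of 50% or more, scaled per plate between neutral and stimulator controls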;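 note: 0% = DMSO wells given calcium and 100% = 1 mM EGTA wells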
DAGLB inh: diacylglycerol lipase beta (human) inhibition. Q8NCG7. HEK293T DAGLB membrane lysate, EnzChek fluorogenic substrate. inhibition, % at 5.17 µM. 340,000 tested, 0.059% active; in the data active = inhibition above about 34%;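 note: 0% = enzyme with vehicle and 100% = wells lacking enzyme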
Target sequence (Q8NCG7 whole entry, looked up): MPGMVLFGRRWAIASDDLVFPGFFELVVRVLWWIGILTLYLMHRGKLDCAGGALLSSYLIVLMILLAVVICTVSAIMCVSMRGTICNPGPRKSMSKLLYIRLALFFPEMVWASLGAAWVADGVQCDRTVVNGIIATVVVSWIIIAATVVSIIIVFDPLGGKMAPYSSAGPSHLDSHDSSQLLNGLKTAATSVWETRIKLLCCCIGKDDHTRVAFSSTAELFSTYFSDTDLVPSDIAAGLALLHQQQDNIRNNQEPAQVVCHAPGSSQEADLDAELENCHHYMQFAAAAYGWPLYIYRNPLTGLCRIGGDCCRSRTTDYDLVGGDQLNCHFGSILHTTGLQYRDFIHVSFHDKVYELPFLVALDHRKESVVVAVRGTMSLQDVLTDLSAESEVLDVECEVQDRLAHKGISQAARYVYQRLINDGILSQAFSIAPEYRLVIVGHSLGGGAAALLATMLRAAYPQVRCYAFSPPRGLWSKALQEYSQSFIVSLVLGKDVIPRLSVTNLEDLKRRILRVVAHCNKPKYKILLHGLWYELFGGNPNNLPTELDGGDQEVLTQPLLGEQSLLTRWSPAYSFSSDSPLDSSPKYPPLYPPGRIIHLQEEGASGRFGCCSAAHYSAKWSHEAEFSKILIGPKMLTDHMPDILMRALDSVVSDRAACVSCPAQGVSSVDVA
TAAR1 antag: human TAAR1 antagonism | Q96RJ0 | CHO RD-HGA16 TAAR1, Fluo-8 calcium fluorescence, antagonist | inhibition, % at 3 µM | 360,000 tested, 1.5% active | AID 624466;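 active = inhibition above a per-plate cutoff, the mean inhibition of test compounds on that plate plus 3 SD, cut at about 49% in these data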;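 note: 0% = DMSO plus EC80 beta-PEA response and 100% = DMSO alone without agonist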
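Test system – hTAAR1-expressing CHO RD-HGA16 cells, Gα16-coupled · Also added – β-PEA at EC80 concentration, post-compound challenge · Compound – 3 µM, single point · Incubation – dye loading 75 min at 37 °C, then 30 min room temperature · Measured by – Fluo-8 intracellular calcium dye fluorescence, real-time kinetic reads · Benchmarks – vehicle and agonist controls · Replicates – singlicate, one well per test compound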
GPR7 antagonist: antagonists of human GPR7 (neuropeptides B/W receptor 1). GPR7-expressing cells, fluorescence antagonist assay. AID 1861. 290,000 tested, 1.1% active. inhibition, % at 4.4 µM; in the data active = inhibition above about 16%, passing the limit was not always enough;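 note: cells stimulated with the agonist NPW; 0% = agonist with vehicle and 100% = vehicle without agonist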
MPTP counter: membrane potential counter-screen of mitochondrial pore inhibitors. isolated mitochondria, Rhodamine 123 fluorescence. inhibition, % at 10 µM. shares compounds with MPTP block. 5,000 tested, 78% active; in the data active = inhibition above about 22%;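 note: 0% = DMSO vehicle and 100% = positive control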
MPTP abs DR: MPTP inhibition, dose response swelling confirmation | AID 651561 | 780 tested, 58% active | isolated mitochondria swelling, absorbance | IC50, µM | shares compounds with MPTP block; in the data active = IC50 below about 20 µM
MPTP counter DR: counter-screen for mitochondrial permeability transition pore inhibitors, dose response. shares compounds with MPTP block. isolated mitochondria counterscreen, fluorescence read-out. IC50, µM. 780 tested, 49% active. AID 651564; in the data active = IC50 below about 80 µM
* hit, by the source's call; i = inactive; . = no result given.

SMILES | TAAR1 agonist | MPTP block | DAGLB inh | TAAR1 antag | GPR7 antagonist | MPTP counter | others
C[C@H](CO)N1C[C@H](C)[C@H](CN(C)C(=O)C2CCCCC2)OCc2cnnn2CCCC1=O | 4 | . | . | -4 | . | .
O=C(Nc1cccc([N+](=O)[O-])c1)Nc1ccc2c(c1)OCCO2 | 12 | 62* | 4 | 16 | -10 | 91*
O=C(CCc1c[nH]c2ccccc12)Nc1ccc(Nc2cccnc2)cc1 | 4 | . | . | 29 | . | .
O=C(CCc1ccccc1)NCCSCc1c(F)cccc1Cl | 0 | 0 | -5 | 2 | 0 | .
Cc1c(C)c2ccc(OCC(=O)N3CC[C@@]4(O)CCCC[C@H]4C3)c(C)c2oc1=O | 5 | -1 | -2 | 6 | -3 | .
Cc1[nH]nc2c1C(c1ccccc1)N(c1ccccc1)C2=O (stereo unspecified) | 0 | . | . | -12 | . | .
CCCCOc1ccc(CSc2nc(C)[nH]c2[N+](=O)[O-])cc1[N+](=O)[O-] | 8 | 56* | . | 15 | 5 | 75*
Cc1ccc2nc(N(CCCN(C)C)C(=O)CCc3ccccc3)sc2c1 | 24 | 102* | 0 | 5 | 13 | -10 | MPTP abs DR=3.7*;MPTP counter DR=>80
Cc1cc([N+](=O)[O-])ccc1NC(=S)NC1CCCC1 | 5 | 67* | 1 | 3 | -16 | 97*
O=C(Nc1ccccc1)Nc1ccccc1NS(=O)(=O)c1cccs1 | 16 | 61* | 2 | 26 | -4 | 65*
CC(C)c1ccc(OCc2ccc(C(=O)N3CCCC3)o2)cc1 | -2 | 84* | -1 | -16 | -1 | 12 | MPTP abs DR=12*;MPTP counter DR=18*
CN1/C(=C/c2cc[n+](C)c3ccccc23)C=Cc2ccccc21 | . | 75* | 2 | . | -24 | 59*
O=C(NNC(=O)c1cc(S(=O)(=O)N2CCOCC2)ccc1Cl)c1ccc(F)cc1 | 0 | -1 | 2 | 0 | . | .
CCCCCCCCCCCC1N=C(N)NC(CCCO)=C1C(=O)OC (stereo unspecified) | 1 | 79* | 0 | -19 | . | 2
COc1ccc(-n2nc(C(=O)NCC(=O)N3CCOCC3)c3ccccc3c2=O)cc1Cl | 8 | 0 | -1 | 14 | -6 | .
c1ccc(OCCNc2nc(NCC3CC3)nc3ccsc23)cc1 | 14 | 8 | . | 32 | . | .
CCCCn1nnnc1C1(C)CCC(=O)N1CC1CCCCC1 (stereo unspecified) | 4 | 0 | . | 5 | . | .
COC(=O)c1cc(CSc2nc3ccccc3[nH]2)oc1C | 5 | 82* | -1 | -1 | 9 | 40*
CC(CCc1ccccc1)NC(=O)COC(=O)c1cc(NS(=O)(=O)c2ccc(Cl)c([N+](=O)[O-])c2)ccc1O (stereo unspecified) | 9 | 100* | 5 | 20 | 9 | 89*
C#CCNC(=O)C[C@@H]1C[C@@]2(C(=O)OC)CCCCC=C2N(CCCCCCCC)C1=O | -2 | -1 | . | 2 | . | .
O=C(NCC1CCN(C(=O)C(=O)c2cccs2)CC1)c1ccc2c(c1)OCO2 | 0 | . | . | -10 | . | .
Cc1csc2c(N3CCN(C(=S)Nc4ccc(F)cc4F)CC3)ncnc12 | 15 | 92* | 0 | 26 | 6 | 91*
CCOC(=O)c1c(CNCCN(CC)CC)n(C)c2cc(Br)c(OC)cc12 | 11 | 74* | 0 | -7 | 8 | -14 | MPTP abs DR=i;MPTP counter DR=>80
O=C(c1ccc(CSc2nc3ccncc3[nH]2)cc1)N1CCCCCC1 | 3 | 15 | -2 | -33 | -11 | .
O=C(NCC(O)c1ccc([N+](=O)[O-])cc1)C(c1ccccc1)c1ccccc1 (stereo unspecified) | -1 | -1 | -7 | 12 | 10 | .
SMILES | TAAR1 agonist | MPTP block | DAGLB inh | TAAR1 antag | GPR7 antagonist | MPTP counter | others
Cc1ccc(-c2csc(NC(=S)NC(=O)/C=C/c3ccco3)n2)cc1 | 12 | 4 | -1 | 12 | -11 | .
Cc1ccccc1-n1ncc2c(SCC(=O)NC3CCCC3)ncnc21 | 2 | 80* | 1 | -5 | 2 | 28*
Cc1cccc(/C=N\NC(=O)c2ccc(Cl)cc2)c1O | 6 | 74* | 0 | -26 | 2 | 80*
Cc1ccc(OCC(=O)N2N=C(C(F)(F)F)CC2(O)C(C)(C)C)cc1C (stereo unspecified) | 6 | 79* | -18 | 17 | 4 | 65*
CCN(CC)S(=O)(=O)c1ccc(/C=C/C(=O)OCC(=O)Nc2cccc3ccccc23)cc1 | 2 | 3 | 0 | 1 | -8 | .
CCC(CC)CN1CCC(CN2C(=S)NC[C@@H]2[C@@H](C)CC)CC1 | -1 | 1 | -1 | -10 | . | .
COc1cc(CNCCO)ccc1OCC(=O)Nc1ccc(Br)cc1 | 5 | 59* | 3 | -7 | 4 | -10 | MPTP abs DR=i;MPTP counter DR=>80
CCN1C(=O)CSC1=NC1C2CC3CC(C2)CC1C3 (stereo unspecified) | 12 | 77* | -7 | 3 | -3 | -4 | MPTP abs DR=8.1*;MPTP counter DR=36*
CCCCN(c1nc2ccccc2nc1Cl)S(=O)(=O)c1ccc(C)cc1 | 0 | 1 | -17 | 14 | -11 | .
O=c1[nH]c(CN2CCCCC2)nc2c1C1(CCCCC1)Cc1ccccc1-2 | 5 | 77* | 1 | -18 | -17 | -2 | MPTP abs DR=>100;MPTP counter DR=>80
CCc1cc(=O)oc2cc(C)cc(O)c12 | 0 | 1 | -7 | -2 | -13 | .
Fc1ccc(NC(=S)Nc2cccc3ccccc23)cc1F | 8 | 81* | -1 | 16 | -1 | 98*
Oc1cccc(C(O)CNCc2ccc(OCc3ccc(Cl)cc3Cl)cc2)c1 (stereo unspecified) | 29 | 83* | -2 | 15 | -14 | -12 | MPTP abs DR=6.7*;MPTP counter DR=43*
Oc1cccc(-c2nc3c4c(ncn3n2)-c2ccccc2CC42CCCC2)c1 | 13 | 11 | -12 | 48 | -18 | .
Cc1cccc(NC(=S)NNC(=O)c2cccc([N+](=O)[O-])c2)c1 | 6 | 19 | 7 | -13 | -21 | .
COc1cc(CNc2cccc3c2S(=O)(=O)N([C@H](C)c2ccccc2)C[C@@H](COCc2ccccc2)O3)cc(OC)c1OC | 2 | . | . | 5 | . | .
CC(=O)Nc1ccc(-c2ccnc3c2CC(C(=O)Nc2cccc(N(C)C)c2)O3)cc1 (stereo unspecified) | 5 | -1 | . | 2 | . | .
COc1ccc(-c2ccc(C(=O)NCc3ccncc3)c3occc23)c(C)c1 | 1 | 92* | . | 28 | . | 112*
CC(C)c1ccc(CC(=O)N2CCC2(C)C(=O)Nc2cccc(C#N)c2)cc1 (stereo unspecified) | 1 | 2 | . | -2 | . | .

From PubChem BioAssay
